What was measured:
[1] = tested on: DIO-C57BL/6J mice; test: In vivo pharmacological evaluation in diet-induced obese mice; design: species or system mouse; conditions: YR4-42 50 mg/kg
Outline: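 Male C57BL/6J mice (6 weeks old) on 60%-fat diet for 10 weeks, continued throughout; 16-week-old DIO mice randomised, n = 12/group, gavaged 38 days with 0.5% CMC-Na vehicle, pioglitazone 25 mg/kg or test compound 50 mg/kg; chow-fed vehicle controls. Body weight every 2 days; insulin tolerance test day 14 (AUC); day 38 liver weighed, TG/TC/FFA by kits normalised to tissue weight; mean ± SEM.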

[2] = molecular target: T1, PPARγ ligand-binding domain (LBD) (Homo sapiens, UniProt P37231); test: PPARγLBD-Gal4-luciferase reporter transactivation assay; type: cell-based; conditions: 20 μmol/L GW9662, 10 μmol/L YR4-42; Figure 1H
T1 sequence (P37231 204-505): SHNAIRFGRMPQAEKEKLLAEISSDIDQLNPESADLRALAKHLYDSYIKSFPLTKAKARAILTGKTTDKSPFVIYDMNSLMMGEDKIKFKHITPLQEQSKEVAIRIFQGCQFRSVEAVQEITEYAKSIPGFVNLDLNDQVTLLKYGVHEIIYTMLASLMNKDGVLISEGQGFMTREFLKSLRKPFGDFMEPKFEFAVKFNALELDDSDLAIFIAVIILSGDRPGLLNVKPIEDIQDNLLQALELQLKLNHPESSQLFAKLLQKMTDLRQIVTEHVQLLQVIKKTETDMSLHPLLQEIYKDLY

Row | Compound | hepatic TG, total cholesterol and FFA ([1]; 38th day, pioglitazone 25 mg/kg oral, Figure 3K-M) | body weight of DIO mice ([1]; oral gavage 38 days, pioglitazone 25 mg/kg, Figure 3A,B) | effect of antagonist on PPARγ transactivation induced by YR4-42 [2]
1 | CCc1ccc(CCOc2ccc(CC3SC(=O)NC3=O)cc2)nc1 (stereo not drawn) [pioglitazone] | increased | further enhanced weight gain | –
2 | O=C(Nc1ccccc1)c1cc([N+](=O)[O-])ccc1Cl [GW9662] | – | – | inhibited
